Compound activity deposited in PubChem BioAssay by The Scripps Research Institute Molecular Screening Center.
PAFAH2 FP inh: inhibitors of human PAFAH2 | Q99487 | recombinant PAFAH2, FP-rhodamine activity probe, fluorescence polarization | inhibition, % at 3.39 µM | 340,000 tested, 0.99% active | AID 492956;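 active = inhibition above the mean over all tested compounds plus 3 SD, cut at about 30% in these data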;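 also: inhibitors block probe labeling of enzyme so polarization drops; 0% = enzyme with DMSO and 100% = wells lacking PAFAH2 protein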
ASAP1 inh: ASAP1 ArfGAP inhibition; inhibition, % at 16.5 µM; ASAP1-stimulated ARF1 GTP hydrolysis, GDP FP detection; AID 624377; 360,000 tested, 0.19% active; Q9ULH1; in the data active = inhibition above about 25%;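 also: 0% = vehicle with enzyme and substrate and 100% = no enzyme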
Target sequence (Q9ULH1 325-724 limits assumed): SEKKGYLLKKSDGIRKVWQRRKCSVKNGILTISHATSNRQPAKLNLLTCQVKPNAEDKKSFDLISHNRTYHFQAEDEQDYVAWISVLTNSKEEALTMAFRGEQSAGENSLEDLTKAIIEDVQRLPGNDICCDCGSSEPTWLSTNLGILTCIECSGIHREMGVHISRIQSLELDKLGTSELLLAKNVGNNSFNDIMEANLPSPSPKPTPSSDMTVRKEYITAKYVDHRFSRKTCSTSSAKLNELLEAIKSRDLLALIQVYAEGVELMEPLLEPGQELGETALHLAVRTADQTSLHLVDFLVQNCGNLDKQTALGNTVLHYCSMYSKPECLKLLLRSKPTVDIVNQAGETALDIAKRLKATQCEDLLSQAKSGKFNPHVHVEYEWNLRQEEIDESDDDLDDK
ARFGAP1 inhibitor: rat ARFGAP1 inhibition; Q62848; Arfgap1-stimulated ARF1 GTP hydrolysis, GDP FP detection; inhibition, % at 16.5 µM; 360,000 tested, 0.26% active; AID 651572;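 active = inhibition above a per-plate limit, mean inhibition of low control wells plus 3 SD, cut at about 25% in these data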;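 also: 0% = DMSO wells with enzyme and 100% = wells lacking Arfgap1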
Target sequence (Q62848 1-136 limits assumed): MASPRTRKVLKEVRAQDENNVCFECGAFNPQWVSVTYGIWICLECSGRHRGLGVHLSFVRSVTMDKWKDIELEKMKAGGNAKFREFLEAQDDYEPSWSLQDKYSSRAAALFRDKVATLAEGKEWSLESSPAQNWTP
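Material: rat Arfgap1 catalytic domain, aa 1-136; also added: human ARF1(Δ1-17)-GTP substrate; compound dosing: one concentration, 16.5 µM, DMSO 1.26%; incubation: GTP hydrolysis reaction 2 h at 25 °C; measured by: Tracer-displacement fluorescence polarization with EDTA stop, 620/688 nm; evaluation: % inhibition from polarization; repeats: one replicate per compound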
PAFAH1B3 FP inh: inhibitors of human PAFAH1B3; recombinant PAFAH1B3, FP-rhodamine probe, fluorescence polarization; Q15102; 340,000 tested, 0.28% active; inhibition, % at 3.39 µM; AID 492972;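 active = inhibition above the screen-wide average of all tested compounds plus 3 SD, cut at about 25% in these data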;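 also: 0% = enzyme with DMSO only and 100% = wells lacking PAFAH1B3 protein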
pPAFAH FP inh: inhibitors of human plasma PAF acetylhydrolase (pPAFAH) | AID 463082 | recombinant pPAFAH, FP-rhodamine probe fluorescence polarization | inhibition, % at 3.39 µM | Q13093 | 330,000 tested, 1.5% active;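 active = inhibition above the mean inhibition across the screen plus 3 SD, cut at about 25% in these data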;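 also: inhibitors block binding of the rhodamine activity-based probe so polarization drops; 0% = enzyme with DMSO and 100% = wells lacking pPAFAH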
PAFAH1B2 FP inh: blocks human PAF acetylhydrolase 1b catalytic subunit 2 | recombinant PAFAH1B2, FP-rhodamine activity probe, fluorescence polarization | inhibition, % at 3.39 µM | 340,000 tested, 1.2% active | AID 492953;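 active = inhibition above the mean of all tested compounds plus 3 SD, cut at about 24% in these data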;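 also: 0% = enzyme with DMSO and 100% = wells lacking PAFAH1B2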
* = called active by the depositor. The list is not random: actives were taken first. Their share in the collection is about 2.7%.

For Cc1ccc(C)c(OCCC(=O)OCC(=O)NCc2ccc(F)cc2)c1 the results were PAFAH2 FP inh 6.5, ASAP1 inh 9.8, ARFGAP1 inhibitor 7.8, PAFAH1B3 FP inh 6.4, pPAFAH FP inh 29.9* and PAFAH1B2 FP inh 3.8.
NS(=O)(=O)c1ccc2c(c1)C1C=CCC1C(C1CC=CCC1)N2 (stereo not given) was read as PAFAH2 FP inh -3.4, ASAP1 inh 17.5, ARFGAP1 inhibitor 7.2, PAFAH1B3 FP inh 1.8, pPAFAH FP inh 28.0* and PAFAH1B2 FP inh 24.0.
`O=C(O)/C(=N/NC(=O)c1ccc(Cl)cc1)c1ccccc1` gave PAFAH2 FP inh -1.3, ASAP1 inh -5.7, ARFGAP1 inhibitor -1.7, PAFAH1B3 FP inh 6.9, pPAFAH FP inh -2.9 and PAFAH1B2 FP inh 3.6.
`CCOc1ccc(N2C(=O)C(c3ccccc3)=C(c3nc4ccccc4s3)C2NC(C)=O)cc1` (stereo not given) gave PAFAH2 FP inh -6.0, ASAP1 inh -11.4, ARFGAP1 inhibitor -8.3, PAFAH1B3 FP inh 4.4, pPAFAH FP inh 25.6* and PAFAH1B2 FP inh -0.8.
`Cc1cccc2c(N=NC(=O)c3ccc(NS(=O)(=O)c4cccs4)cc3)c(O)[nH]c12` gave PAFAH2 FP inh 21.3, ASAP1 inh 9.7, ARFGAP1 inhibitor -12.6, PAFAH1B3 FP inh 23.5, pPAFAH FP inh 27.8* and PAFAH1B2 FP inh 39.0*.
Screening CN(C)c1ccc(C=c2c3ccccc3n3c2c2ccccc2[n+]3C)cc1 returned PAFAH2 FP inh 17.3, ASAP1 inh 59.4*, ARFGAP1 inhibitor 95.0*, PAFAH1B3 FP inh 8.7 and PAFAH1B2 FP inh 5.2.
Screening CC(C)(C)CC(C)(C)c1ccc(OCCOCC[N+](C)(C)Cc2ccccc2)cc1 returned PAFAH2 FP inh 1.9, ASAP1 inh -0.3, ARFGAP1 inhibitor 5.6, PAFAH1B3 FP inh -8.5, pPAFAH FP inh 25.8* and PAFAH1B2 FP inh 21.3.
For CC(=O)O[C@H]1C=C[C@@H](NC(=O)OC(C)(C)C)C1 the results were ASAP1 inh -0.7 and ARFGAP1 inhibitor -1.9.
Screening O=C(c1ccccc1)N1CCC2CCN(S(=O)(=O)c3ccccc3)CC21 (stereo not given) returned ASAP1 inh -5.7 and ARFGAP1 inhibitor 1.0.
`COc1ccccc1NC(=O)CCSc1nnc(-c2ccncc2)o1` gave PAFAH2 FP inh 0.7, ASAP1 inh 7.1, ARFGAP1 inhibitor 13.4, PAFAH1B3 FP inh 6.7, pPAFAH FP inh 4.7 and PAFAH1B2 FP inh 0.9.
For CCOC(=O)C1=C(CSc2nc3c(cc2C#N)CN(C)CC3)OC(N)=C(C#N)C1c1ccncc1 (stereo not given) the results were PAFAH2 FP inh 25.4, ASAP1 inh 10.4, ARFGAP1 inhibitor 9.7, PAFAH1B3 FP inh 12.6, pPAFAH FP inh 23.2 and PAFAH1B2 FP inh 10.8.
COc1ccc(CCNC(=O)COC(=O)c2sc(C)nc2C)cc1 was read as PAFAH2 FP inh 22.7, ASAP1 inh 3.5, ARFGAP1 inhibitor -9.7, PAFAH1B3 FP inh 0.2, pPAFAH FP inh 7.7 and PAFAH1B2 FP inh 0.7.
Screening COC(=O)c1cccc(NC(=O)CCCOc2cccc(C)c2)c1 returned PAFAH2 FP inh 1.2, ASAP1 inh -2.9, ARFGAP1 inhibitor -10.7, PAFAH1B3 FP inh -3.7, pPAFAH FP inh 0.6 and PAFAH1B2 FP inh -1.1.
`COC(=O)c1ccc(C)c(NC(=O)CSc2sc3c(O)cc(=O)[nH]c3c2C#N)c1` gave PAFAH2 FP inh 11.6, ASAP1 inh -14.7, ARFGAP1 inhibitor -5.9, PAFAH1B3 FP inh 13.2, pPAFAH FP inh 19.5 and PAFAH1B2 FP inh 11.5.
COC(=O)C1=C(C)N(C)C(=NCc2ccc3c(c2)OCO3)NC1c1cccc(C(F)(F)F)c1 (stereo not given) was read as ASAP1 inh -15.3 and ARFGAP1 inhibitor 5.6.
O=C(COC(=O)C12CC3CC(CC(C3)C1)C2)NNC(=O)c1ccccc1 was read as PAFAH2 FP inh 2.9, ASAP1 inh 7.9, ARFGAP1 inhibitor -5.1, PAFAH1B3 FP inh 6.2, pPAFAH FP inh 1.4 and PAFAH1B2 FP inh 40.0*.
For C[C@H]1CN(S(=O)(=O)C(C)(C)C)[C@@H](CCO)/C1=C\c1ccccc1 the results were ASAP1 inh 1.2 and ARFGAP1 inhibitor -4.4.
`O=C(COC(=O)C12CC3CC(CC(Cl)(C3)C1)C2)Nc1ccccc1` gave PAFAH2 FP inh 59.6*, ASAP1 inh 5.2, ARFGAP1 inhibitor 4.8, PAFAH1B3 FP inh 8.0, pPAFAH FP inh 5.3 and PAFAH1B2 FP inh 35.5*.
